Test results reported in ChEMBL document CHEMBL5715960, “Epigenetic Co-Deregulation of EZH2/TET1 is a Senescence-Countering, Actionable Vulnerability in Triple-Negative Breast Cancer” (Theranostics, 2019).
The source made the active and inactive calls. The calls are words filed in the database; no cut-off is given here.

What was measured:
MDA-MB-361 = test: Antiproliferative activity in human MDA-MB-361 cells assessed as increase in SA-beta-gal positive cells at 2 uM for 5 days by SA-beta-gal staining analysis; type: toxicity, cell-based; conditions: mda-mb-361, 120 h, time 5 day
How it was run: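 GSK343 2 µM or DMSO for 5 days, then chromogenic SA-β-gal staining and counting of positive cells. Triplicate; mean ± SD.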

MDA-MB-231 [1] = test: Cytotoxicity against human MDA-MB-231 cells assessed as killing of cells at 2 uM in presence of adriamycin; type: functional, cell-based
How it was run: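 Viability after a range of adriamycin concentrations given alone or together with 2 µM GSK343, measured by Guava ViaCount; mean ± SD.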

MDA-MB-231 [2] = test: Effect on human MDA-MB-231 cells assessed as apoptotic phenotype by measuring increase in BAX expression level at 2 uM in presence of adriamycin by immunoblot analysis; type: functional, cell-based
How it was run: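 Immunoblot of cell lysates after 0.05 µg/ml adriamycin alone, with 2 µM GSK343, or DMSO. α-Tubulin and total H3 used as loading controls.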

SMILES: CCCc1cc(C)[nH]c(=O)c1CNC(=O)c1cc(-c2ccnc(N3CCN(C)CC3)c2)cc2c1cnn2C(C)C
- Activity (MDA-MB-361): Non-Toxic
- Activity (MDA-MB-231 [1]): Active
- Activity (MDA-MB-231 [2]): Active
